Laboratory results published in PMC6800648 (Cell chemical biology, 2019).
“And” between values parts separate entries of the source, which are not always exact repeats. Identical values can stand only once. Square brackets hold non-standard residues; d marks the D form. Peptide text beside a SMILES is read from it. * marks the point of attachment. Lys(Me,2-norbornyl) = CN(CCCC[C@H](N)C(=O)O)C1CC2CCC1C2; Benzoyl(4-tBu) = CC(C)(C)c1ccc(C(=O)*)cc1; Lys(Et2) = CCN(CC)CCCC[C@H](N)C(=O)O

Tests used:
CBX7 [1] = target: T1, CBX7 (Mus musculus, UniProt Q8VDS3); assay: Polycomb in-vivo Assay; format: cell-based
T1 sequence (Q8VDS3 2-69 limits assumed): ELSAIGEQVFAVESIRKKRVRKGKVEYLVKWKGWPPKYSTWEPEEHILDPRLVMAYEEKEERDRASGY

CBX7 chromodomain [2] = details: ref Stuckey et al., 2016a, 2016b; cited from earlier work
mESCs = assay: CellTiter-Glo viability assay in mESCs; format: cell-based, mouse; details: 48 hr
How it was run: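 Mouse ES cells, 5,000 per well, exposed in technical triplicate for 48 hr at 37°C to a ten-point three-fold dilution series prepared from 50 mM DMSO stocks (0.2% DMSO final). Media-only wells served as negative controls. After equilibrating at room temperature, CellTiter-Glo was added, with 2 min shaking and 10 min settling, then luminescence read.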

CBX7 and RING1B = target: T2, CBX7 and RING1B (Mus musculus, UniProt Q8VDS3); assay: ChIP-qPCR / ChIP-seq in mESCs; format: cell-based; details: 4 hours, 20 μM
T2 sequence (Q8VDS3 1-158): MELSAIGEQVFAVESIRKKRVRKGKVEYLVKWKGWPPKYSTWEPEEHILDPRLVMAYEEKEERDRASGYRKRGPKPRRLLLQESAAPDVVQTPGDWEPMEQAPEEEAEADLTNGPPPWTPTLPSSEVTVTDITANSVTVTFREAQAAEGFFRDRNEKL
T2 sequence (Q9CQJ4 2-336 partner limits assumed): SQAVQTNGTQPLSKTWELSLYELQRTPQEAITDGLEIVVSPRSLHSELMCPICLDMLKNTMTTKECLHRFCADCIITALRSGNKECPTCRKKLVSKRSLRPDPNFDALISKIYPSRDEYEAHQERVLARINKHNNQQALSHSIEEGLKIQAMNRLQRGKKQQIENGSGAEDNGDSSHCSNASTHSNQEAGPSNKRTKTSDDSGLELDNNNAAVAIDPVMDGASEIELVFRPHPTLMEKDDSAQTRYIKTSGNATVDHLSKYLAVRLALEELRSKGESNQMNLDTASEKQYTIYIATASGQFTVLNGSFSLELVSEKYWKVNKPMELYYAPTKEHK

CBX7 chromodomain [3] = target: T3, CBX7 chromodomain (Homo sapiens, UniProt O95931); assay: Fluorescence polarization; format: biochemical; details: for enhancement in CBX7 affinity for FAM-dsDNA: 1:3 ratio of compound to protein titration; for allosteric modulator class of oligonucleotide binding: FP data fit to the Stockton/Ehlert allosteric binding model; for α (factor of enhancement of CBX7 affinity for the DNA probe): Stockton/Ehlert allosteric binding model, 1:3 compound to CBX7, 100 nM FAM-dsDNA
T3 sequence (O95931 1-62): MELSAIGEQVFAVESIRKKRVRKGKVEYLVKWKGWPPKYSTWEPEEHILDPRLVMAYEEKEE
How it was run: (§1)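 Buffer: 25 mM Tris-HCl pH 7.4, 100 mM NaCl, 0.05% Tween-20, 2 mM DTT; 100 nM FAM-dsDNA or FAM-ANRIL-RNA; 0.2% DMSO; 30 min at RT. Compound titration: eight-point three-fold series from 100 µM with 30 µM CBX7 chromodomain. Ratio mode: CBX7 and test compound co-diluted at fixed 3:1 from 300 µM/100 µM. Polarisation normalised to a no-protein control; α fitted by the Stockton-Ehlert allosteric model.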

Polycomb target genes = assay: RT-qPCR mRNA expression in HEK293 cells; format: cell-based, human; details: for effect on transcription of Polycomb target genes: HEK293, 6 μM and 20 μM, 2 days
How it was run: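 HEK293 cells were treated with test compounds at 6 µM and 20 µM for 2 days. RNA was reverse-transcribed and Polycomb target transcripts were quantified by qPCR with ~100–150 bp amplicons.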

CBX7 chromodomain [4] = target: T3, CBX7 chromodomain; assay: Electrophoretic mobility shift assay; format: biochemical; details: for binding to CBX7 by Coomassie stain (higher molecular weight band shifts): EMSA gel; for effect on FAM-dsDNA binding to CBX7: EMSA, 150 mM CBX7 and 100 nM FAM-dsDNA probe, 1:3 ratio of compound to CBX7
How it was run: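 Buffer: 25 mM Tris-HCl pH 7.4, 100 mM NaCl, 0.05% Tween-20, 2 mM DTT. Compound runs used 150 µM CBX7 with 100 nM FAM-DNA probe and 50 µM test compound (0.3% DMSO); protein-only runs used a three-fold CBX7 series. Binding 20 min on ice. Native 10% Tris-glycine gel at 100 V, 4°C, 90 min in the dark. FAM fluorescence imaged, then Coomassie-stained.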

CBX2 chromodomain = assay: Isothermal titration calorimetry; format: binding; details: from ITC Kd values
How it was run: (§2)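 ITC at 25 °C in 25 mM Tris-HCl pH 7.5, 150 mM NaCl, 2 mM β-mercaptoethanol. Typically 50 µM chromodomain in cell, 0.5 mM test compound in syringe (10:1 kept). Protein quantified by Edelhoch, compound by mass. One 0.2 µl injection then 26 × 1.5 µl injections at 180 s spacing; first point discarded. Kd from one-site nonlinear least-squares fit.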

CBX7 [5] = target: T4, CBX7 (Mus musculus, UniProt Q8VDS3); format: cell-based; details: TetOFF reporter cell line; UNC4976 compared to UNC3866 treatment
T4 sequence (Q8VDS3 1-158): T2 sequence (Q8VDS3 1-158)

SUZ12 and H3K27me3 = assay: Capture ChIP-seq in mESCs, SUZ12 and H3K27me3; format: cell-based, mouse
CBX6 chromodomain = assay: Isothermal titration calorimetry; format: binding; details: from ITC Kd values
How it was run: as §2

CBX7 chromodomain [6] = target: T5, CBX7 chromodomain (Homo sapiens, UniProt O95931); assay: Isothermal titration calorimetry; format: binding; details: ITC
T5 sequence (O95931 8-62): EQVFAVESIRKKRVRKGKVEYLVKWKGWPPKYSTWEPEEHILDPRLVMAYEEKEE
How it was run: as §2

CDYL2 chromodomain = assay: Isothermal titration calorimetry; format: binding; details: from ITC Kd values
How it was run: as §2

CBX7 chromodomain [7] = target: T3, CBX7 chromodomain; assay: Fluorescence polarization; format: biochemical
How it was run: as §1

[8] = Stockton/Ehlert allosteric binding model, 1:3 compound to CBX7, 100 nM FAM-ANRIL-RNA

| Compound | EC50 (CBX7 [1]) [µM] | CBX7 and RING1B binding at PRC1 target TSSs (CBX7 and RING1B) | enhancement in CBX7 affinity for FAM-dsDNA (CBX7 chromodomain [3]) | allosteric modulator class of oligonucleotide binding (CBX7 chromodomain [3]) | α (factor of enhancement of CBX7 affinity for the DNA probe) (CBX7 chromodomain [3]) | effect on transcription of Polycomb target genes (Polycomb target genes) | binding to CBX7 by Coomassie stain (higher molecular weight band shifts) (CBX7 chromodomain [4]) | effect on FAM-dsDNA binding to CBX7 (CBX7 chromodomain [4]) | further results |
| --- | --- | --- | --- | --- | --- | --- | --- | --- | --- |
| CCN(CC)CCCC[C@H](NC(=O)[C@H](CC(C)C)NC(=O)[C@H](C)NC(=O)[C@H](Cc1ccccc1)NC(=O)c1ccc(C(C)(C)C)cc1)C(=O)N[C@@H](CO)C(=O)OC [UNC3866, methyl N^2-(4-(tert-butyl)benzoyl)-L-phenylalanyl-L-alanyl-L-leucyl-N^6,N^6-diethyl-L-lysyl-L-serinate] ({Benzoyl(4-tBu)}-FAL[Lys(Et2)]S-OMe) | 41.7 ± 2.24 | more limited impact | negligible enhancement | silent allosteric modulator (SAM) | 1.5 | either no or a mild effect | showed binding to CBX7 | did not have any effect | fold more potent than fragments of the endogenous H3K27me3 peptide (CBX7 chromodomain [2]): > 100 fold; mESC viability upon compound treatment (mESCs): non-toxic |
| COC(=O)[C@H](CO)NC(=O)[C@H](CCCCN(C)C1CC2CCC1C2)NC(=O)[C@H](CC(C)C)NC(=O)[C@H](C)NC(=O)[C@H](Cc1ccccc1)NC(=O)c1ccc(C(C)(C)C)cc1 (stereo partly drawn) [UNC4976, methyl N^6-(bicyclo[2.2.1]heptan-2-yl)-N^2-(4-(tert-butyl)benzoyl)-L-phenylalanyl-L-alanyl-L-leucyl-N^6-methyl-L-lysyl-L-serinate] ({Benzoyl(4-tBu)}-FAL[Lys(Me,2-norbornyl)]S-OMe) | 3.21 ± 0.352 | substantially reduced | significant enhancement | positive allosteric modulator | 4.2 | pronounced increase in transcription | showed binding to CBX7 | enhanced FAM-dsDNA binding | selectivity for CBX4/7 over CBX2 (CBX2 chromodomain): 28 fold; derepression of the GFP reporter gene / maintenance of Polycomb silencing (CBX7 [5]): enhanced; fold more potent than UNC3866 in the CBX7 reporter cell line (CBX7 [1]; EC50 ratio versus UNC3866): ~ 14 fold and 14 fold; reduction in SUZ12 binding and H3K27me3 (SUZ12 and H3K27me3): only a mild or insignificant reduction; selectivity for CBX4/7 over CBX6 (CBX6 chromodomain): 9 fold; mESC viability upon compound treatment (mESCs; at 100 μM): weak toxicity; affinity for CBX4 and CBX7 compared (CBX7 chromodomain [6]): equipotent affinity; change of fluorescence polarization on compound titration (CBX7 chromodomain [3]; 30 μM CBX7 chromodomain, 100 nM FAM-dsDNA): increased polarization; fold higher expression than UNC3866 treatment at the same concentration (Polycomb target genes; HEK293, in some cases): 8 fold; selectivity for CBX4/7 over CDYL2 (CDYL2 chromodomain): 8 fold; effect on CBX7 binding to FAM-ANRIL-RNA (CBX7 chromodomain [7]; 1:3 ratio of compound to protein titration): promoted enhanced CBX7 binding to RNA; α (factor of enhancement of CBX7 affinity for the RNA probe) (CBX7 chromodomain [7]; [8]): 4.0; β (ratio of FP factors between [RNA:CBX7:UNC] and [RNA:CBX7]) (CBX7 chromodomain [7]; [8]): 1.1 |
